Reference: ChEMBL document CHEMBL4406829, “Synthesis and in vitro evaluation of piperazinyl-ureido sulfamates as steroid sulfatase inhibitors” (Eur J Med Chem, 2019)

Experiments:
[1] = target: T1, Steryl-sulfatase (Homo sapiens) (UniProt P08842); assay: Inhibition of steroid sulfatase in human JEG3 cell lysates assessed as residual activity at 10 uM using [3H] E1S as substrate after 1 hr by scintillation spectrometry analysis relative to control; values are per cent of control; conditions: Lysate
T1 sequence (whole entry): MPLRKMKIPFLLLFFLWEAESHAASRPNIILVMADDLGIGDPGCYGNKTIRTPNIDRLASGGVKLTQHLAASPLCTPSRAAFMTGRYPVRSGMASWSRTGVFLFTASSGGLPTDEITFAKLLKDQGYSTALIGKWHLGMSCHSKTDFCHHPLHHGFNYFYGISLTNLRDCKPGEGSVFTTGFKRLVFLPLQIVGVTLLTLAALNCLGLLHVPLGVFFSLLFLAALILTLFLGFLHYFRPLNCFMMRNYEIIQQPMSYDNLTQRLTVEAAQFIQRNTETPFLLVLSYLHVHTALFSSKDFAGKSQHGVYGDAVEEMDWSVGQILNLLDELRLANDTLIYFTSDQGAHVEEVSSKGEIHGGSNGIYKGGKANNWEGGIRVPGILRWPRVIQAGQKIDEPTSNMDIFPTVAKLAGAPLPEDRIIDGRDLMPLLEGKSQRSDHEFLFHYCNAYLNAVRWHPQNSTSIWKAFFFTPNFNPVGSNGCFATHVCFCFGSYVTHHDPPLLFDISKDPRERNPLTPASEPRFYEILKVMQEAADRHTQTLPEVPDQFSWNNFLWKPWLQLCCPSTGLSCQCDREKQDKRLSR

[2] = target: T2, Steryl-sulfatase (Homo sapiens, UniProt P08842); assay: Inhibition of steroid sulfatase in human JEG3 cell using [3H] E1S as substrate after 1 hr by scintillation spectrometry analysis
T2 sequence (P08842 whole entry): T1 sequence (whole entry)
Procedure, shortened: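 JEG-3 (human placental choriocarcinoma) lysate at 125 μg protein/mL incubated 1 h with inhibitor (0.001–10 μM) and [3H]E1S adjusted to 20 μM with unlabelled E1S. Estrone product was extracted with toluene, and [14C]E1 was used to correct for losses. Read-out was 3H/14C scintillation counting. IC50 from activity with and without inhibitor; mean ± S.D., n = 3.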

residual activity [1] [%] | IC50 [2] [nM] | Compound
29.6 | – | CCCCCCCCN1CCN(C(=O)Nc2ccc(OS(N)(=O)=O)cc2F)CC1
19 | – | COc1cc(-c2ccnc(N3CCN(C(=O)Nc4ccc(OS(N)(=O)=O)cc4)CC3)n2)cc(OC)c1OC
108 | – | NS(=O)(=O)Oc1ccc(NC(=O)N2CCN(c3ccc(Cl)cc3)CC2)c(F)c1
14.9 | 94 | NS(=O)(=O)Oc1ccc(NC(=O)N2CCN(c3ccc(Cl)cc3)CC2)cc1
15.2 | – | CCCCCCCCCCN1CCN(C(=O)Nc2ccc(OS(N)(=O)=O)c(F)c2)CC1
26.3 | – | COc1cccc(N2CCN(C(=O)Nc3ccc(OS(N)(=O)=O)cc3)CC2)c1
37 | – | COc1ccc(N2CCN(C(=O)Nc3ccc(OS(N)(=O)=O)cc3)CC2)cc1
3.5 | 33.2 | CCCCCCCCCCN1CCN(C(=O)Nc2ccc(OS(N)(=O)=O)cc2)CC1
7.9 | – | COc1ccc(-c2ccnc(N3CCN(C(=O)Nc4ccc(OS(N)(=O)=O)cc4)CC3)n2)cc1
27.7 | 1690 | CCCCCCCN1CCN(C(=O)Nc2ccc(OS(N)(=O)=O)cc2)CC1
7.8 | – | CCCCCCCCCCN1CCN(C(=O)Nc2ccc(OS(N)(=O)=O)cc2F)CC1
93.5 | – | NS(=O)(=O)Oc1ccc(NC(=O)N2CCN(c3ccc(F)cc3)CC2)cc1
44.3 | – | NS(=O)(=O)Oc1ccc(NC(=O)N2CCN(c3nccc(-c4cccc(C(F)(F)F)c4)n3)CC2)cc1
16.9 | – | NS(=O)(=O)Oc1ccc(NC(=O)N2CCN(c3ccccc3)CC2)cc1
60.7 | – | COc1ccc(-c2ccnc(N3CCN(C(=O)Nc4ccc(OS(N)(=O)=O)cc4)CC3)n2)cc1OC
11.4 | 8.8 | CCCCCCCCN1CCN(C(=O)Nc2ccc(OS(N)(=O)=O)c(F)c2)CC1
4.7 | 139 | NS(=O)(=O)Oc1ccc(NC(=O)N2CCN(c3nccc(-c4cc5ccccc5o4)n3)CC2)cc1
109 | – | Cc1cccc(N2CCN(C(=O)Nc3ccc(OS(N)(=O)=O)cc3F)CC2)c1C

residual activity [1] [%] | IC50 [2] [nM] | Compound
25.4 | – | CCCCCCCCCCN1CCN(C(=O)Nc2ccc(OS(N)(=O)=O)c(Cl)c2)CC1
20.2 | – | NS(=O)(=O)Oc1ccc(NC(=O)N2CCN(Cc3cc4ccccc4o3)CC2)cc1
15.1 | 17 | Cc1cccc(N2CCN(C(=O)Nc3ccc(OS(N)(=O)=O)c(Cl)c3)CC2)c1C
102 | – | CCCCCCCCCCN1CCN(C(=O)Nc2ccc(OS(N)(=O)=O)cc2Cl)CC1
26.7 | – | Cc1cccc(-c2ccnc(N3CCN(C(=O)Nc4ccc(OS(N)(=O)=O)cc4)CC3)n2)c1
47.9 | – | Cc1ccccc1N1CCN(C(=O)Nc2ccc(OS(N)(=O)=O)cc2)CC1
39.4 | – | NS(=O)(=O)Oc1ccc(NC(=O)N2CCN(c3nccc(-c4cccc(Br)c4)n3)CC2)cc1
65.9 | – | NS(=O)(=O)Oc1ccc(NC(=O)N2CCN(c3nccc(-c4ccccc4)n3)CC2)cc1
18.7 | – | NS(=O)(=O)Oc1ccc(NC(=O)N2CCN(Cc3ccccc3)CC2)cc1
13.9 | 18.9 | CCCCCCCCN1CCN(C(=O)Nc2ccc(OS(N)(=O)=O)c(Cl)c2)CC1
23 | 1230 | NS(=O)(=O)Oc1ccc(NC(=O)N2CCN(c3ccc(Cl)c(Cl)c3)CC2)cc1
110 | – | NS(=O)(=O)Oc1ccc(NC(=O)N2CCN(c3ccc(Cl)cc3)CC2)cc1Cl
12.4 | 43.7 | CCCCCCCCN1CCN(C(=O)Nc2ccc(OS(N)(=O)=O)cc2)CC1
5.9 | 66 | Cc1cccc(N2CCN(C(=O)Nc3ccc(OS(N)(=O)=O)cc3)CC2)c1C
7.1 | 5.1 | NS(=O)(=O)Oc1ccc(NC(=O)N2CCN(c3ccc(Cl)cc3)CC2)cc1F
71.6 | – | CCCCCCCCN1CCN(C(=O)Nc2ccc(OS(N)(=O)=O)cc2Cl)CC1
10.4 | – | Cc1cccc(N2CCN(C(=O)Nc3ccc(OS(N)(=O)=O)cc3)CC2)c1
